Screening data (PubChem BioAssay)
Sampled rows, rich in hits. Any-hit rate of the full collection: about 1.8%.
CXCR6 inh – CXCR6 receptor inhibitors, primary screen, cell-based, beta-arrestin, luminescence, CHO-K1 PathHunter, 1536-well; inhibition, % at 20 µM; actives 0.36% (n = 360,000); AID 602244, 2012; in the data active = inhibition above about 34%, passing the limit was not always enough;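 note: antagonist mode with CXCL16 agonist at 10 nM final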
Target sequence (O00574 whole entry, looked up): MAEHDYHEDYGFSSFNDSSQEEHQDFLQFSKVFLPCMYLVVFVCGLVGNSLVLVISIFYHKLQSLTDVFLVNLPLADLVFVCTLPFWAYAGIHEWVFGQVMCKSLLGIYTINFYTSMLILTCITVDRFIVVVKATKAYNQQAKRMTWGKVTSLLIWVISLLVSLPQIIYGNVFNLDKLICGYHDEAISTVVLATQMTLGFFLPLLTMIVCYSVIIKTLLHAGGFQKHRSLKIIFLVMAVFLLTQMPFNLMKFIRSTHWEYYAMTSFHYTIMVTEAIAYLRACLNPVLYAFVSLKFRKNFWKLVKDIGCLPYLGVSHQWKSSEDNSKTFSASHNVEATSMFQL
APJ ag – agonists of human apelin receptor APJ, primary screen, CHO-K1 cells, PathHunter beta-arrestin, luminescence | P35414 | 0% DMSO wells, 100% apelin | activation, % at 20 µM | actives 0.11% (n = 330,000);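 active = activation more than six SD over the plate average, tested at 20 µM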
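Material: CHO-K1 APJ beta-arrestin complementation cell line; Input: cell density 1000 per well; Incubation: compound stimulation 90 min at 25 °C, detection 60 min; Signal: luminescence from split beta-galactosidase complementation, Galacton Star/Emerald II substrate; Controls: DMSO-only wells as negative, 10 nM Apelin-13 as positive control.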
Beta2AR agonist – beta2AR agonists driving receptor internalization, primary screen, cell-based, FAP fluorogen, flow cytometry | Beta-2 adrenergic receptor (Homo sapiens), P07550 | Am2.2-beta2AR cells | response, % (no concentration beside the values) | actives 0.43% (n = 340,000);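 active = response above a set limit, near 3 SD of response in nonfluorescent compounds, cut at about 42% in these data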
EBI2 block – EBI2 receptor antagonists, beta-arrestin recruitment, primary screen, cell-based, luminescence, 7a,25-OHC stimulation, uHTS; 7a,25-OHC stimulated; inhibition, % at 5 µM; actives 0.81% (n = 360,000); AID 651636, 2012; in the data active = inhibition above about 38%;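 note: enzyme fragment complementation signal reports receptor beta-arrestin coupling in cells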
Target sequence (P32249 whole entry, looked up, the tested form may be a part): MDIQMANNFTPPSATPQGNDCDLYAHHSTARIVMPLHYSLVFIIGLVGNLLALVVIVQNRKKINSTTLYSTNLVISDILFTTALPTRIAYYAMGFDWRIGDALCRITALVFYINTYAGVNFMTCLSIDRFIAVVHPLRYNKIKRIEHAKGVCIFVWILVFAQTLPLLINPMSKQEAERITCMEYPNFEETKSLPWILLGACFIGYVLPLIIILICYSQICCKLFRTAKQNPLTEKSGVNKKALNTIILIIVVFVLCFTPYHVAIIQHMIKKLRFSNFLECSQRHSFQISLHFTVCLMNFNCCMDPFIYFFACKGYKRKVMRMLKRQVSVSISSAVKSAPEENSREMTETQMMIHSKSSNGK
APJ antag – antagonists of human apelin receptor APJ, primary screen, CHO-K1 cells, beta-arrestin complementation, luminescence | actives 0.32% (n = 330,000) | inhibition, % at 20 µM;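 active = inhibition above about 40% at 20 µM, limit read from the data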;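 note: cells challenged with 10 nM apelin-13 agonist together with compound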
CCR6 antagonist – CCR6 receptor antagonists, primary screen, cell-based, CHO-K1, luminescence, beta-arrestin, uHTS; CHO-K1 CCR6 PathHunter beta-arrestin, CCL20-stimulated; inhibition, % at 20 µM; actives 0.49% (n = 340,000);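 active = compounds whose inhibition of the agonist-driven luminescence signal at 20 µM reaches about 50%, limit read from the data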;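 note: cells stimulated with CCL20 at 14 nM final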
Of the large screens only hits and unclear results are named; the others gave an inactive call.

O=[N+]([O-])c1ccc(O)c([N+](=O)[O-])c1	none
Cc1ccc(N2C(=O)NC(=O)/C(=C\C=C\c3ccco3)C2=O)cc1	Beta2AR agonist 69
O=C(Cn1c(=O)n(CC2CS2)c2ccccc21)N1CCCCCC1 (stereo not given)	CCR6 antagonist 62
Brc1ccc(Oc2cc(Br)c(Br)cc2Br)c(Br)c1	none
C[C@]12CCC3C(CC[C@H]4C[C@@H](O)CC[C@]34C)C1CCC2=O (stereo not given in full)	none
C=CCN(CC=C)C(=O)CCN1CC1C (stereo not given)	none (no result: APJ ag, APJ antag)
Oc1ccc2c3c1O[C@H]1c4oc5ccccc5c4C[C@@]4(O)[C@@H](C2)N(CC2CC2)CC[C@]314	none
CC(=O)OC(C)(C)/C=C/C(=O)[C@](C)(O)C1[C@H](O)C[C@@]2(C)C3CC=C4C(C[C@H](O)C(=O)C4(C)C)[C@]3(C)C(=O)C[C@]12C (stereo not given in full)	Beta2AR agonist 66
O=C(COc1ccc(Cl)cc1)N(c1ccc(Cl)cc1)C1CN2CCC1CC2 (stereo not given)	none
CCN(CC)c1ccc(C=C2C(=O)NC(=S)NC2=O)cc1	Beta2AR agonist 51
O=C1NCN(c2ccccc2)C12CCN(C(c1ccccc1)c1nnnn1Cc1ccccc1)CC2 (stereo not given)	none (no result: APJ ag, Beta2AR agonist, APJ antag, CCR6 antagonist)
CSCCC(c1nnnn1Cc1ccccc1)N1CCC2(CC1)C(=O)NCN2c1ccccc1 (stereo not given)	none (no result: APJ ag, Beta2AR agonist, APJ antag, CCR6 antagonist)
COC[C@H]1OC(=O)c2coc3c2[C@@]1(C)C1=C(C3=O)[C@@H]2CCC(=O)[C@@]2(C)C[C@H]1OC(C)=O	none (no result: APJ ag, APJ antag)
CCN1/C(=C/C=C/C2=[N+](CC)c3ccccc3C2(C)C)C(C)(C)c2ccccc21	CXCR6 inh 56 (no result: APJ ag, Beta2AR agonist, APJ antag, CCR6 antagonist)
CC1(C)N(O)C2CCCCC2N1O (stereo not given)	none
COc1ccc(Cl)cc1N=Cc1c(O)n(C)c(=O)n(C)c1=O	Beta2AR agonist 57
CC1=CC(C)CC(C)OC(=O)CC(c2ccc(O)cc2)NC(=O)C(Cc2c(Br)[nH]c3ccccc23)N(C)C(=O)C(C)NC(=O)C(C)C1 (stereo not given)	Beta2AR agonist 50 (no result: APJ ag, APJ antag)
COc1ccc2c(c1)C1(C(=O)O)CC=CCC1(C(=O)O)C2 (stereo not given)	none (no result: APJ ag, APJ antag)
Cc1nc2c(=O)n(C)c(=O)nc-2n(C)n1	Beta2AR agonist 64
O=C(Nc1cc(Cl)cc(Cl)c1)N1Cc2ccccc2-n2nncc2C1	none (no result: APJ ag, Beta2AR agonist, APJ antag, CCR6 antagonist)
CC12CCCCC1N(O)CN2O (stereo not given)	CCR6 antagonist 60
COCCNC(=O)c1c(N)n(CCC(C)C)c2nc3ccccc3nc12	none
O=S(=O)(c1ccc(Cl)cc1)N1Cc2ccccc2-n2nncc2C1	none (no result: APJ ag, Beta2AR agonist, APJ antag, CCR6 antagonist)
CC12CC1(C)C(=O)N(c1cc(Cl)cc(Cl)c1)C2=O (stereo not given)	none (no result: APJ ag, APJ antag)
Cc1cccc(N2C(=O)NC(=O)/C(=C/c3ccc([N+](=O)[O-])o3)C2=O)c1	none (no result: CXCR6 inh, APJ ag, Beta2AR agonist, EBI2 block, APJ antag)
O=C(NCCN1CCC2(CC1)C(=O)NCN2c1cccc(F)c1)c1ccc2ccccc2c1	none (no result: APJ ag, Beta2AR agonist, APJ antag, CCR6 antagonist)
O=c1c2ccccc2[se]n1-c1ccccc1	EBI2 block 62
O=C1NC(=O)N(CCc2ccc(F)cc2)C(=O)/C1=C\C=C\c1ccccc1	EBI2 block 48 (no result: APJ ag, APJ antag)
O=C1C(=O)c2cccc3cccc1c23	CXCR6 inh 44, EBI2 block 57, APJ antag 63, CCR6 antagonist 67
COCCCNC(=O)c1c(N)n(Cc2ccco2)c2nc3ccccc3nc12	none
CC(C)(C)n1nnnc1C(CCc1ccccc1)N1CCC2(CC1)C(=O)NCN2c1ccccc1 (stereo not given)	none (no result: APJ ag, Beta2AR agonist, APJ antag, CCR6 antagonist)
COC(=O)C1=C(c2ccc(-c3ccccc3)c(F)c2)C[C@@H]2CC[C@H]1N2C(=O)N1CCC(C)CC1	CXCR6 inh 41
Fc1ccccc1CN1Cc2ccccc2-n2nncc2C1	none (no result: APJ ag, Beta2AR agonist, APJ antag, CCR6 antagonist)
COC(=O)C1CN(C#N)N(c2ccc(Cl)cc2)C12c1ccccc1-c1ccccc12 (stereo not given)	EBI2 block 53
O=C1NC(=O)N(Cc2ccccc2)C(=O)/C1=C\C=C\c1ccco1	Beta2AR agonist 67
CC(C)(O)/C=C/C(=O)C(C)(O)C1C(O)CC2(C)C3CC=C4C(C=C(O)C(=O)C4(C)C)C3(C)C(=O)CC12C (stereo not given)	Beta2AR agonist 42 (no result: APJ ag, APJ antag)
O=C1C=CC(=O)C=C1	CCR6 antagonist 79
C=CCN1CC[C@]23c4c5ccc(O)c4OC2C(O)CC[C@@]3(O)[C@H]1C5 (stereo not given in full)	none
C[C@]12CCC3C(CC[C@H]4C[C@@H](O)CC[C@]34C)C1CC[C@@H]2OC(=O)[C@H](N)CCCCN (stereo not given in full)	none
Cc1ccsc1/C=C1\C(=O)NC(=S)N(C)C1=O	Beta2AR agonist 55
O=C1NC(=O)C(=Cc2ccc(-c3ccc(S(=O)(=O)N4CCOCC4)cc3)o2)C(=O)N1	none
COc1cccc(C(c2nnnn2C(C)(C)C)N2CCC3(CC2)C(=O)NCN3c2ccccc2)c1OC (stereo not given)	none (no result: APJ ag, Beta2AR agonist, APJ antag, CCR6 antagonist)
CN1C(=O)C(=Cc2ccc(N3CCOCC3)o2)C(=O)N(C)C1=S	APJ antag 42, CCR6 antagonist 57
CC(C)c1oc(=O)cc2c1[C@@H](O)[C@H]1OC(=O)[C@@]3(C)CC[C@@H](O)[C@@]2(C)C13 (stereo not given in full)	Beta2AR agonist 84
Cc1ccc(/C=C2\C(=O)NC(=O)N(Cc3ccccc3Cl)C2=O)o1	Beta2AR agonist 59
COC(=O)C1=C(c2ccc(Cl)c(C(F)(F)F)c2)C[C@@H]2CC[C@H]1N2C(=O)NC1CCCCC1	none
CCN(CCCl)c1cc(CN(C)C)cc(NC(=O)c2ccc(C(=O)Nc3cc(CN(C)C)cc(N(CC)CCCl)c3)cc2)c1	Beta2AR agonist 47 (no result: APJ ag, APJ antag)
COc1ccc(NC2Oc3cc4c(cc3C(c3cc(OC)c(OC)c(OC)c3)C2C)OCO4)cc1 (stereo not given)	none (no result: APJ ag, APJ antag)
O=C1NC(=O)N(c2ccccc2)C(=O)/C1=C/C=C/c1ccco1	Beta2AR agonist 59
ON1C2CCCCC2N(O)C1c1ccccc1F (stereo not given)	CCR6 antagonist 80
O=C1NC(=O)N(c2ccc3c(c2)OCO3)C(=O)/C1=C/c1cccs1	Beta2AR agonist 45
CCCCCN1C(=O)c2cc(OC)ccc2[C@@]2(C(=O)OCC)Cc3cc(OC)ccc3[C@@H]12	none (no result: APJ ag, Beta2AR agonist, APJ antag, CCR6 antagonist)
Cc1cc(/C=C2\C(=O)NC(=O)N(c3ccc(Cl)cc3)C2=O)c(C)n1-c1sc2c(c1C#N)CCCC2	none
O=C1NC(=O)C(=Cc2ccc(-c3ccc(Cl)cc3)o2)C(=O)N1	CXCR6 inh 50, Beta2AR agonist 60, CCR6 antagonist 71
O=C1NC(=O)N(Cc2ccco2)C(=O)/C1=C/C=C/c1ccco1	Beta2AR agonist 85
COC(=O)C12CCc3c(ccc4cc(OC)ccc34)C1=CC(=O)C2 (stereo not given)	none (no result: APJ ag, APJ antag)
